Screening results from PubChem BioAssay.
HUVEC inhibit: blocks proliferation of human endothelial cells; HUVEC proliferation, CellTiter-Glo luminescence, 72 h; hits give low values; viability, % at 10 µM (by protocol); 86,000 tested, 1.1% active; AID 648;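 active = viability at or below 30%; inactive = viability above 30%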;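 note: 100% = median luminescence of DMSO-only cell control wells on each plate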
Lung fibro prol: blocks proliferation of human lung fibroblasts; AID 719; viability, % at 10 µM; LL 47 human lung fibroblast viability, ATP luminescence; hits give low values; 85,000 tested, 1.1% active;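 active = viability at or below 50% in the single dose screen; inactive = viability above 50%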;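 note: compound exposure lasted 72 h before the ATP readout; 100% = median luminescence of untreated cell-only wells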
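Test system: LL 47 human lung fibroblasts / Quantity: 1,150 cells in each well / Medium: IMEM growth medium with 15% fetal bovine serum / Incubation: 72 h compound exposure at 37 °C after overnight plating / Detection: CellTiter-Glo luminescence measuring cellular ATP / Read-out: % viability versus median cells-only luminescence / Benchmarks: cell-only wells, no compound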
PTEN del growth: suppresses growth of cells with PTEN deletion. HCT116 PTEN-null viability, CellTiter-Glo, 60 h; hits give low values. viability, % at 10 µM. AID 827. 140,000 tested, 1.2% active;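 active = viability at or below a set limit, 4 SD under the median of all tested compounds, cut at about 3.7% in these data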;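 note: PTEN knockout HCT116 line with beta catenin targeted HCT116 as companion control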
bCat KO growth: beta-catenin-lacking colon tumor cell growth suppression | HCT116 beta-catenin knockout viability, CellTiter-Glo, 60 h; hits give low values | viability, % at 10 µM | 140,000 tested, 1.5% active | AID 818;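 active = viability at or under a set limit, the compound median less 4 SD, cut at about 6% in these data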;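 note: 0% = Hyamine 1622 control at 20 µM and 100% = untreated cell control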
H69AR growth 86K: blocks growth of human H69AR lung tumor cells; viability, % at 10 µM; AID 598; 85,000 tested, 6% active; H69AR lung tumor viability, ATP luminescence, 72 h; hits give low values;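 active = viability at or below 40%; inactive = viability above 40%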;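 note: multidrug resistant small cell line overexpressing MRP-1 efflux transporter; 100% = mean luminescence of untreated control wells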
Numbers without * were called inactive; . = no result given. Many of the other results were omitted from the sample, so hits are more common in it than they were.

SMILES	HUVEC inhibit	Lung fibro prol	PTEN del growth	bCat KO growth	H69AR growth 86K
Nc1nc(CSc2nnnn2-c2ccccc2)nc(N2CCCc3ccccc32)n1	70	96	61	61	28*
O=C(COc1ccc(Cl)cc1)Nc1ccccc1C(=O)NCc1ccco1	70	37*	63	67	51
COC(=O)c1[nH]c(C)c(/C(O)=C2\C(=O)C(=O)N(CCN(C)C)C2c2cccs2)c1C (stereo unspecified)	.	.	103	98	.
CC(C)CC(CO)N1CCN(C(=O)c2cccc(C(F)(F)F)c2)CCC1=O (stereo unspecified)	.	.	103	102	.
CN(Cc1ccccc1)S(=O)(=O)c1ccc(C(=O)Nc2nnc(C3CC3)o2)cc1	.	.	19	19	.
COc1ccc(CN2C(=O)C(O)(CC(=O)c3ccc4c(c3)OCO4)c3ccccc32)cc1OC (stereo unspecified)	105	105	28	49	28*
COc1ccc(C2(O)CC3CCC(C2)N3c2nc(C)cc(C)c2C#N)cc1 (stereo unspecified)	90	93	75	88	31*
COC(=O)CSc1ccccc1C(=O)OC	90	92	103	124	94
CC1CCCC(NC(=S)NC(=O)c2ccccc2Br)C1C (stereo unspecified)	.	.	65	60	.
CCOP(=O)(OCC)C(NC(=O)Nc1ccc(Cl)cc1)C(=O)N(CC)CC (stereo unspecified)	.	.	87	92	.
C=CCN=C(NC#N)SCC(=O)c1cccc(OC)c1	96	92	30	51	35*
COc1ccc(NC(=O)CC(c2ccc(F)cc2)c2ccc(OC(C)C)cc2)cc1 (stereo unspecified)	.	.	91	79	.
C=CCn1c(=O)c2ccccc2n2c(Sc3nnnn3-c3ccccc3)nnc12	91	.	80	79	51
Cc1c(C(=O)Nc2ccc(F)cc2)oc2ccc(S(=O)(=O)N3CCCC3)cc12	95	103	98	98	71
COc1cc(/C=C(\C#N)c2ccccn2)ccc1OCC(=O)Nc1c(Cl)cccc1Cl	.	.	87	81	.
O=C(CNc1cccc2ccccc12)N/N=C/C(Br)=C/c1ccccc1	47	81	1.2*	2.7*	25*
Cn1ccnc1SCC(=O)Nc1ccc2nc(SCC(=O)NC3CC3)sc2c1	92	95	103	86	37*
COc1ccc(NC(=O)c2cccs2)cc1OC	97	106	81	103	107
CCC(C)(C)NC(=O)C(c1ccccc1)N(Cc1cccs1)C(=O)Cn1nnc2ccccc21 (stereo unspecified)	97	107	.	.	65
CC(C)Cn1nc(NC(=O)C(C)(C)C)c2cc3ccccc3nc21	102	100	91	96	53
CC1(C)COC(c2cccc(C3=NC(C)(C)CO3)n2)=N1	.	.	98	92	.
O=[N+]([O-])c1ccc(O)c(N=Cc2sc3ccccc3c2O)c1	.	.	3.7*	1.9*	.
O=C(N/N=C/c1ccc([N+](=O)[O-])o1)c1ccc(O)cc1	.	.	5	3.2*	.
FC(F)(F)c1nc(-c2cccs2)ncc1-c1nnnn1-c1ccc(Cl)cc1	.	.	30	31	.
C=CCn1c(SCC(=O)Nc2sccc2C(N)=O)nc2sc(CC)cc2c1=O	73	86	75	71	40*
SMILES	HUVEC inhibit	Lung fibro prol	PTEN del growth	bCat KO growth	H69AR growth 86K
CN1CCN(C2=C(Cl)C(=O)N(Cc3ccccc3)C2=O)CC1	89	91	76	76	39*
CCOc1ccc(-c2nc(=S)[nH][nH]2)cc1	92	102	97	107	40*
COc1ccc(C2c3ccc4ccccc4c3Oc3ncn(Cc4ccco4)c(=N)c32)cc1OC (stereo unspecified)	.	.	0.9*	1.7*	.
CC1=C/C(=N\OC(=O)/C=C/c2ccccc2)C(C)=CC1=O	.	.	52	47	.
CCC(C)c1ccccc1NC(=O)COC(=O)c1ccc2[nH]c3c(c2c1)CCCC3 (stereo unspecified)	.	.	51	58	.
Cc1ccc(S(=O)(=O)N(C)C)cc1NC(=O)COC(=O)/C(=C/c1ccc(F)cc1)c1cccs1	.	.	56	67	.
O=c1c2ccccc2nc(COc2ccccc2)n1/N=C/c1cn[nH]c1-c1ccccc1	.	.	19	64	.
CCOC(=O)C1=C(c2ccccc2)Nc2ncnn2C1c1cccc(OC)c1OC (stereo unspecified)	88	91	85	91	39*
O=c1oc2ccccc2nc1/C=C(O)/C=C\c1ccccc1	.	.	69	64	.
COCCn1c(C)cc(C(=O)CSc2nc3ccccc3o2)c1C	25*	94	71	71	91
Cc1cc(C)c(NC(=S)NC(NC(=O)c2ccccc2)C(Cl)(Cl)Cl)c(C)c1 (stereo unspecified)	.	.	4	7	.
CCOC(=O)N1CCC(NC(=O)c2cc3c(C)nc4ccccc4c3o2)CC1	80	103	84	85	57
CCCCCCCCCCCCCCCC[n+]1cccc(C(=O)N(CC)CC)c1	.	.	1.5*	1.5*	.
NC(=O)c1ccc(NC(=O)COC(=O)c2c3c(nc4ccccc24)/C(=C\c2cccs2)CCC3)cc1	.	.	1.8*	1.8*	.
CCCOC(=O)c1ccc(Oc2cn[nH]c2-c2ccc(OC)cc2O)cc1	8.5*	80	47	47	42
CCCc1ccc(-c2cc(NC(=O)CSc3n[nH]c(N)n3)n(-c3ccccc3)n2)cc1	17*	94	46	60	17*
Cc1cc(C(=O)c2ccccc2)c(NC(=O)CN2CCOCC2)s1	.	.	97	95	.
COC(=O)c1ccccc1NC(=O)CCc1ccccc1	.	.	93	98	.
COc1ccc2cc(C(c3nnnn3C(C)(C)C)N3CCc4ccccc4C3)c(=O)[nH]c2c1 (stereo unspecified)	70	63	4	3.5*	72
COC(=O)Cn1c(=NC(=O)C2COc3ccccc3O2)sc2cc(S(N)(=O)=O)ccc21 (stereo unspecified)	.	.	96	83	.
COc1ccc(CNC(=O)CSc2ccc(Br)cc2)cc1OC	.	.	94	94	.
N#CC1=C(N)C(C#N)(C#N)[C@H](c2ccoc2)[C@H]2CN(Cc3ccccc3)CC=C12	39	69	85	89	4.0*
CCOC(=O)c1nnc(-c2ccccc2)nc1Sc1c(Cl)cccc1Cl	68	89	55	23	1.9*
COc1ccc(C(=O)CSc2nnc(-c3ccc(C)cc3)o2)cc1	81	94	92	91	102
O=C(C[n+]1ccc(C(=O)N/N=C/c2ccc(O)cc2)cc1)c1ccccc1	96	104	100	95	93
SMILES	HUVEC inhibit	Lung fibro prol	PTEN del growth	bCat KO growth	H69AR growth 86K
Cc1ccc(NC(=O)C2(c3ccccc3)CCOCC2)c([N+](=O)[O-])c1	.	.	98	86	.
CC1c2[nH]c3ccccc3c2CCN1C(=O)Nc1ccccc1 (stereo unspecified)	82	99	32	36	25*
COc1ccc(C2C(C#N)=C(N)N(Nc3ccccc3)C3=C2C(=O)CC(C)(C)C3)cc1C (stereo unspecified)	.	.	59	66	.
O=c1[nH]c(SCc2cccc(F)c2)nc2c1CCCC2	.	.	96	91	.
Cc1ccc(CN2CCN(/N=C/c3ccc(C(F)(F)F)cc3)CC2)c(C)c1	.	.	90	82	.
COc1ccc(-c2nnn(CC(=O)N(Cc3ccc(F)cc3)C(C(=O)NC3CCCC3)c3ccc(F)cc3)n2)cc1 (stereo unspecified)	64	12*	.	.	27*
Cc1ccc(Cn2c(=N)n(CC(=O)c3ccc([N+](=O)[O-])cc3)c3ccccc32)cc1	.	.	0.9*	0.9*	.
N#C/C(=C/c1ccc(-c2ccc(S(N)(=O)=O)cc2)o1)C(=O)Nc1ccccc1	.	.	80	72	.
